Data from ChEMBL document CHEMBL4130549, “Synthesis and bioactivities study of new antibacterial peptide mimics: The dialkyl cationic amphiphiles” (Eur J Med Chem, 2018).
Active and inactive are the calls of the source. The calls are words filed in the database; no cut-off is given here.

Tests used:
Escherichia coli [1] = assay: Induction of cytoplasmic membrane depolarization in Escherichia coli ATCC 25922 at 20 ug/ml measured every 2 mins for 12 mins by diSC35 staining based fluorescence assay; assay type: functional, organism-based
Summary of the method: (§1)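 Mid-log cells (4–6 h) pelleted, washed and resuspended (~10^8 CFU/mL) in PBS for S. aureus, or in 5 mM HEPES, 5 mM glucose and 100 mM KCl (1:1:1) for E. coli. Preloaded with diSC35 (10 µM, 50 µL), 30 min for S. aureus and 40 min plus EDTA (200 µM, 50 µL) for E. coli. Baseline read 8 min (ex 622/em 670 nm), then compound added to 20 µg/mL final and read every 2 min for 12 min. Water control.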

Enterobacteriaceae [2] = assay: Antibacterial activity against NDM-1-producing Enterobacteriaceae isolate N1 after 16 to 20 hrs by broth microdilution method; assay type: functional
Summary of the method: (§2)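 Broth microdilution per CLSI in cation-adjusted Mueller-Hinton broth; 4-6 h cultures (~10⁸ CFU/mL) diluted to ~10⁶ CFU/mL and mixed 1:1 with twofold dilutions of water-dissolved compound (256 to 0.5 µg/mL). Incubated 16-20 h at 37 °C; MIC read visually. Each concentration run in duplicate, whole experiment repeated at least twice. MRSA, KPC and NDM-1 strains were clinical isolates.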

Klebsiella pneumoniae [3] = assay: Antibacterial activity against carbapenemase-producing Klebsiella pneumoniae isolate K10 after 16 to 20 hrs by broth microdilution method; assay type: functional; summary of the method: as §2
Enterobacteriaceae [4] = assay: Antibacterial activity against NDM-1-producing Enterobacteriaceae isolate N4 after 16 to 20 hrs by broth microdilution method; assay type: functional; summary of the method: as §2
Enterobacteriaceae [5] = assay: Antibacterial activity against NDM-1-producing Enterobacteriaceae isolate N2 after 16 to 20 hrs by broth microdilution method; assay type: functional; summary of the method: as §2
Staphylococcus aureus [6] = assay: Antibacterial activity against methicillin-resistant Staphylococcus aureus isolate M9 after 16 to 20 hrs by broth microdilution method; assay type: functional
Summary of the method: (§3)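 CLSI broth microdilution in cation-adjusted Mueller-Hinton broth. A 4-6 h culture was diluted to about 10⁶ CFU/mL and mixed 1:1 with twofold compound dilutions (256–0.5 µg/mL before mixing) prepared from aqueous stocks. Plates were incubated at 37 °C for 16-20 h. Each concentration was tested in duplicate, and the experiment was repeated at least twice.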

Enterobacteriaceae [7] = assay: Antibacterial activity against NDM-1-producing Enterobacteriaceae isolate N10 after 16 to 20 hrs by broth microdilution method; assay type: functional; summary of the method: as §2
Klebsiella pneumoniae [8] = assay: Antibacterial activity against carbapenemase-producing Klebsiella pneumoniae after 16 to 20 hrs by broth microdilution method; assay type: functional; summary of the method: as §2
Klebsiella pneumoniae [9] = assay: Antibacterial activity against carbapenemase-producing Klebsiella pneumoniae isolate K6 after 16 to 20 hrs by broth microdilution method; assay type: functional; summary of the method: as §2
[10] = Hemolytic activity in sheep RBC after 1 hr; assay type: ADME, cell-based, Ovis aries, Erythrocyte; details: sheep red blood cells (erythrocytes)
Summary of the method: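 Sheep RBCs suspended at 5% in PBS; 150 µL added to 50 µL compound dilutions (5120 to 10 µg/mL series). Incubated 1 h at 37 °C, then centrifuged; supernatant absorbance read at 540 nm. Lysis (%) = (A−A0)/(Atotal−A0)×100, with untreated 5% RBC as A0 and 0.1% Triton X-100 as total.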

Escherichia coli [11] = assay: Induction of outer membrane permeabilization in Escherichia coli ATCC 25922 at 20 ug/ml measured every 2 mins for 12 mins by NPN staining based fluorescence assay; assay type: functional, organism-based
Summary of the method: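 Mid-log E. coli (~10^8 CFU/mL) in black plates pre-incubated about 40 min with NPN (10 µM, 50 µL). Baseline read 8 min (ex 350/em 420 nm), then compound added to 20 µg/mL final and fluorescence followed every 2 min for 12 min. Water-treated control.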

Klebsiella pneumoniae [12] = assay: Antibacterial activity against carbapenemase-producing Klebsiella pneumoniae isolate K4 after 16 to 20 hrs by broth microdilution method; assay type: functional; summary of the method: as §2
Staphylococcus aureus [13] = assay: Antibacterial activity against methicillin-resistant Staphylococcus aureus isolate M3 after 16 to 20 hrs by broth microdilution method; assay type: functional; summary of the method: as §3
Staphylococcus aureus [14] = assay: Antibacterial activity against methicillin-resistant Staphylococcus aureus isolate M1 after 16 to 20 hrs by broth microdilution method; assay type: functional; summary of the method: as §3
Staphylococcus aureus [15] = assay: Induction of inner membrane permeabilization in Staphylococcus aureus ATCC 29213 at 20 ug/ml measured every 2 mins for 12 mins by propidium iodide staining based fluorescence assay; assay type: functional, organism-based
Summary of the method: (§4)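 Mid-log cells (~10^8 CFU/mL) pre-incubated with propidium iodide (10 µM, 50 µL), 30 min for S. aureus and 40 min for E. coli. Fluorescence (ex 535/em 617 nm) read for 8 min, then compound added to 20 µg/mL final and monitored every 2 min for 12 min. Water-treated control.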

Klebsiella pneumoniae [16] = assay: Antibacterial activity against carbapenemase-producing Klebsiella pneumoniae isolate K2 after 16 to 20 hrs by broth microdilution method; assay type: functional; summary of the method: as §2
Staphylococcus aureus [17] = assay: Antibacterial activity against methicillin-resistant Staphylococcus aureus isolate M4 after 16 to 20 hrs by broth microdilution method; assay type: functional; summary of the method: as §3
Klebsiella pneumoniae [18] = assay: Antibacterial activity against carbapenemase-producing Klebsiella pneumoniae isolate K7 after 16 to 20 hrs by broth microdilution method; assay type: functional; summary of the method: as §2
Staphylococcus aureus [19] = assay: Antibacterial activity against methicillin-resistant Staphylococcus aureus isolate M7 after 16 to 20 hrs by broth microdilution method; assay type: functional; summary of the method: as §3
Enterobacteriaceae [20] = assay: Antibacterial activity against NDM-1-producing Enterobacteriaceae isolate N9 after 16 to 20 hrs by broth microdilution method; assay type: functional; summary of the method: as §2
Staphylococcus aureus [21] = assay: Antibacterial activity against methicillin-resistant Staphylococcus aureus isolate M8 after 16 to 20 hrs by broth microdilution method; assay type: functional; summary of the method: as §3
Escherichia coli [22] = assay: Antibacterial activity against Escherichia coli ATCC 25922 after 16 to 20 hrs by broth microdilution method; assay type: functional; summary of the method: as §2
Enterobacteriaceae [23] = assay: Antibacterial activity against NDM-1-producing Enterobacteriaceae isolate N6 after 16 to 20 hrs by broth microdilution method; assay type: functional; summary of the method: as §2
Klebsiella pneumoniae [24] = assay: Antibacterial activity against carbapenemase-producing Klebsiella pneumoniae isolate K8 after 16 to 20 hrs by broth microdilution method; assay type: functional; summary of the method: as §2
Enterobacteriaceae [25] = assay: Antibacterial activity against NDM-1-producing Enterobacteriaceae after 16 to 20 hrs by broth microdilution method; assay type: functional; summary of the method: as §2
Klebsiella pneumoniae [26] = assay: Antibacterial activity against carbapenemase-producing Klebsiella pneumoniae isolate K9 after 16 to 20 hrs by broth microdilution method; assay type: functional; summary of the method: as §2
Klebsiella pneumoniae [27] = assay: Antibacterial activity against carbapenemase-producing Klebsiella pneumoniae isolate K5 after 16 to 20 hrs by broth microdilution method; assay type: functional; summary of the method: as §2
Enterococcus faecalis = assay: Antibacterial activity against Enterococcus faecalis after 16 to 20 hrs by broth microdilution method; assay type: functional; summary of the method: as §2
Enterobacteriaceae [28] = assay: Antibacterial activity against NDM-1-producing Enterobacteriaceae isolate N3 after 16 to 20 hrs by broth microdilution method; assay type: functional; summary of the method: as §2
Staphylococcus aureus [29] = assay: Antibacterial activity against methicillin-resistant Staphylococcus aureus isolate M5 after 16 to 20 hrs by broth microdilution method; assay type: functional; summary of the method: as §3
Klebsiella pneumoniae [30] = assay: Antibacterial activity against carbapenemase-producing Klebsiella pneumoniae isolate K3 after 16 to 20 hrs by broth microdilution method; assay type: functional; summary of the method: as §2
Salmonella enterica = assay: Antibacterial activity against Salmonella enterica after 16 to 20 hrs by broth microdilution method; assay type: functional; summary of the method: as §2
Staphylococcus aureus [31] = assay: Antibacterial activity against Staphylococcus aureus ATCC 29213 after 16 to 20 hrs by broth microdilution method; assay type: functional; summary of the method: as §3
Enterobacteriaceae [32] = assay: Antibacterial activity against NDM-1-producing Enterobacteriaceae isolate N5 after 16 to 20 hrs by broth microdilution method; assay type: functional; summary of the method: as §2
Klebsiella pneumoniae [33] = assay: Antibacterial activity against carbapenemase-producing Klebsiella pneumoniae isolate K1 after 16 to 20 hrs by broth microdilution method; assay type: functional; summary of the method: as §2
Escherichia coli [34] = assay: Induction of inner membrane permeabilization in Escherichia coli ATCC 25922 at 20 ug/ml measured every 2 mins for 12 mins by propidium iodide staining based fluorescence assay; assay type: functional, organism-based; summary of the method: as §4
Enterobacteriaceae [35] = assay: Antibacterial activity against NDM-1-producing Enterobacteriaceae isolate N8 after 16 to 20 hrs by broth microdilution method; assay type: functional; summary of the method: as §2
Staphylococcus aureus [36] = assay: Antibacterial activity against methicillin-resistant Staphylococcus aureus isolate M6 after 16 to 20 hrs by broth microdilution method; assay type: functional; summary of the method: as §3
Staphylococcus aureus [37] = assay: Antibacterial activity against methicillin-resistant Staphylococcus aureus after 16 to 20 hrs by broth microdilution method; assay type: functional; summary of the method: as §3
Staphylococcus aureus [38] = assay: Induction of cytoplasmic membrane depolarization in Staphylococcus aureus ATCC 29213 at 20 ug/ml measured every 2 mins for 12 mins by diSC35 staining based fluorescence assay; assay type: functional, organism-based; summary of the method: as §1
Enterobacteriaceae [39] = assay: Antibacterial activity against NDM-1-producing Enterobacteriaceae isolate N7 after 16 to 20 hrs by broth microdilution method; assay type: functional; summary of the method: as §2
Staphylococcus aureus [40] = assay: Antibacterial activity against methicillin-resistant Staphylococcus aureus isolate M2 after 16 to 20 hrs by broth microdilution method; assay type: functional; summary of the method: as §3
Staphylococcus aureus [41] = assay: Antibacterial activity against methicillin-resistant Staphylococcus aureus isolate M10 after 16 to 20 hrs by broth microdilution method; assay type: functional; summary of the method: as §3

Question: Which Activity (Escherichia coli [1]) does the source give for `CCCCCCCCCCCN(CCCCCCCCCCC)C(=O)[C@@H](N)CCCCN.Cl.Cl` here?
Answer: Active

Question: What about the MIC (Enterobacteriaceae [2]) of the same compound?
Answer: 32 µg/mL

Question: And the MIC (Klebsiella pneumoniae [3])?
Answer: 32 µg/mL

Question: What about the MIC (Enterobacteriaceae [4]) of the same compound?
Answer: 32 µg/mL

Question: And the MIC (Enterobacteriaceae [5])?
Answer: 32 µg/mL

Question: What about the MIC (Staphylococcus aureus [6]) of the same compound?
Answer: 4 µg/mL

Question: And the MIC (Enterobacteriaceae [7])?
Answer: 32 µg/mL

Question: What about the MIC (Klebsiella pneumoniae [8]) of the same compound?
Answer: 8 µg/mL

Question: What about the MIC (Klebsiella pneumoniae [9]) of the same compound?
Answer: 32 µg/mL

Question: What about the HC50 at 1 h [10] of the same compound?
Answer: 89 µg/mL

Question: And the Activity (Escherichia coli [11])?
Answer: Active

Question: What about the MIC (Klebsiella pneumoniae [12]) of the same compound?
Answer: 8 µg/mL

Question: What about the MIC (Staphylococcus aureus [13]) of the same compound?
Answer: 2 µg/mL

Question: What about the MIC (Staphylococcus aureus [14]) of the same compound?
Answer: 2 µg/mL

Question: And the Activity (Staphylococcus aureus [15])?
Answer: Active

Question: And the MIC (Klebsiella pneumoniae [16])?
Answer: 16 µg/mL

Question: And the MIC (Staphylococcus aureus [17])?
Answer: 2 µg/mL

Question: And the MIC (Klebsiella pneumoniae [18])?
Answer: 32 µg/mL

Question: What about the MIC (Staphylococcus aureus [19]) of the same compound?
Answer: 4 µg/mL

Question: What about the MIC (Enterobacteriaceae [20]) of the same compound?
Answer: 32 µg/mL

Question: And the MIC (Staphylococcus aureus [21])?
Answer: 4 µg/mL

Question: What about the MIC (Escherichia coli [22]) of the same compound?
Answer: 16 µg/mL

Question: And the MIC (Enterobacteriaceae [23])?
Answer: 32 µg/mL

Question: And the MIC (Klebsiella pneumoniae [24])?
Answer: 8 µg/mL

Question: What about the MIC (Enterobacteriaceae [25]) of the same compound?
Answer: 32 µg/mL

Question: And the MIC (Klebsiella pneumoniae [26])?
Answer: 32 µg/mL

Question: What about the MIC (Klebsiella pneumoniae [27]) of the same compound?
Answer: 32 µg/mL

Question: What about the MIC (Enterococcus faecalis) of the same compound?
Answer: 2 µg/mL

Question: And the MIC (Enterobacteriaceae [28])?
Answer: 32 µg/mL

Question: And the MIC (Staphylococcus aureus [29])?
Answer: 4 µg/mL

Question: And the MIC (Klebsiella pneumoniae [30])?
Answer: 16 µg/mL

Question: And the MIC (Salmonella enterica)?
Answer: 8 µg/mL

Question: And the MIC (Staphylococcus aureus [31])?
Answer: 4 µg/mL

Question: What about the MIC (Enterobacteriaceae [32]) of the same compound?
Answer: 32 µg/mL

Question: And the MIC (Klebsiella pneumoniae [33])?
Answer: 32 µg/mL

Question: What about the Activity (Escherichia coli [34]) of the same compound?
Answer: Active

Question: And the MIC (Enterobacteriaceae [35])?
Answer: 16 µg/mL

Question: And the MIC (Staphylococcus aureus [36])?
Answer: 4 µg/mL

Question: What about the MIC (Staphylococcus aureus [37]) of the same compound?
Answer: 4 µg/mL

Question: And the Activity (Staphylococcus aureus [38])?
Answer: Active

Question: What about the MIC (Enterobacteriaceae [39]) of the same compound?
Answer: 16 µg/mL

Question: What about the MIC (Staphylococcus aureus [40]) of the same compound?
Answer: 1 µg/mL

Question: What about the MIC (Staphylococcus aureus [41]) of the same compound?
Answer: 4 µg/mL
